Compounds with a hit are over-represented: about 2.3% of the library has one in this group of screens.
KLF5 inh – KLF5 expression inhibitors, primary screen, DLD-1 cells, luminescence. DLD-1 KLF5 promoter-luciferase reporter. inhibition, % at 5 µM. 290,000 tested, 0.23% active;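 active = inhibition above a per-plate limit of that plate's mean compound inhibition plus 3 SD, cut at about 60% in these data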;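 note: 0% = DMSO wells and 100% = LY294002 at 200 µM; higher means less KLF5 promoter-driven luciferase light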
HIF activator – HIF pathway transcriptional activators, primary screen, cell-based, U2OS HRE-luciferase, luminescence. U2OS HRE-luciferase reporter; normalized: DMSO 0%, desferrioxamine 100%. activation, % at 7.5 µM (by protocol). 300,000 tested, 0.32% active. AID 1910, 2009;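 active = mean activation of at least 10% of the iron chelator positive control signal, with at least half of replicates also reaching 10%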
T cruzi repl – inhibitors of intracellular T. cruzi growth, primary screen, luminescence, NIH3T3 host cells. T. cruzi beta-gal in NIH3T3, 90 h. inhibition, % (test concentration not listed). 300,000 tested, 1.4% active;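 active = mean inhibition across valid replicates above about 55%, limit read from the data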;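 note: signal also drops with host cell toxicity which is not excluded here; 0% = plate median of DMSO wells and 100% = zero luminescence signal; higher percent means less beta-gal luminescence so fewer parasites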
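Read-out: Parasite load inhibition, % | Test system: Mouse NIH/3T3 fibroblasts infected with β-gal-expressing T. cruzi Tulahuen C4 | Amount: 5,000 cells/well | Medium: DMEM, 2% fetal bovine serum | Signal: GalScreen β-gal luminescence, detergent lysis, 60 min | Timing: 3 h attach, ≥90 h co-culture | Also added: Tulahuen C4 trypomastigotes, 5000/well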
Beta apoptosis – inhibitors of cytokine-induced beta cell apoptosis, primary screen, luminescence; INS-1E cytokine-induced death, ATP luminescence, 48 h; percent of positive-control rescue, neutral wells zero; 300,000 tested, 0.8% active; protection from apoptosis, % (test concentration not listed);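 active = Every replicate reaches about 75%, or at least half do and their mean reaches it too, limit read from the data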;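 note: 0% = cytokine-treated negative control wells and 100% = positive control rescue; higher means more ATP so stronger rescue from cytokine killing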
Bfl-1 A1 inh – caspase 3/7 activation in MEF A1-2A-BIM cells, primary screen, A1 inhibitor project, cell-based, luminescence, HTS | Caspase-Glo 3/7 luminescence, 3 h; percent of clofoctol response, vehicle zero | caspase activation, % (test concentration not listed) | 330,000 tested, 0.066% active | AID 2462, 2010;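 active = over half of replicate activation scores above 10%, or exactly half above 10 with the replicate mean above 10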
Starred values were filed as active, the others as inactive; ? = inconclusive; nt = no result shown.

SMILES	KLF5 inh	HIF activator	T cruzi repl	Beta apoptosis	Bfl-1 A1 inh
Cc1ccc(OCCOCCN2CCN(C)CC2)c(C(C)(C)C)c1	-18.7	-0.7	51.3	-0.9	-0.2
CCn1c2c(c(=N)c3c1CCC3)CCC2	-29.9	-0.5	-21.2	-2.0	0.7
O=C(NCC1CCCO1)c1cc2c([nH]c3ccccc32)c(-c2cccc(Br)c2)n1 (centres undefined)	-1.8	-0.1	54.9*	57.7	0.3
Cc1cccc(-n2ncc3c2CCCC3NC(=O)CCc2cccnc2)c1C (centres undefined)	-21.3	0.3	-12.1	0.7	-0.4
CCOC(=O)C1(CCOc2ccccc2)CCN(Cc2cccc3c2OCO3)CC1	-17.0	-1.3	65.2*	0.3	-0.2
O=C(NCCC1=CCCCC1)c1ccc2c(c1)N(Cc1ccccc1)C(=O)CS2	-20.4	-0.5	55.7*	4.3	0.2
CNNC(=S)Nc1cccc(C(F)(F)F)c1	-24.9	-0.2	-15.7	-4.0	?
COc1cc(OC)cc(C(=O)Nc2ccc(-c3nc4ccccc4o3)cc2)c1	7.6	0.0	60.3*	35.3	-1.1
O=C1/C(=C\c2c(NCCOCCO)nc3ccccn3c2=O)SC(=S)N1Cc1ccco1	-12.9	1.1	-58.4	nt	9.1*
CC1CCC(NC(=O)CSc2nnnn2C)CC1 (centres undefined)	nt	nt	nt	-8.4	0.6
O=C(CCCn1cnc([N+](=O)[O-])n1)Nc1ccc(Cl)c(Cl)c1	-9.6	nt	82.3*	-0.1	-0.7
CCCCN(Cc1ccc(C(=O)N[C@H](C(=O)O)C(C)C)cc1)C(=O)C(c1ccccc1)c1ccccc1	nt	-0.4	-39.1	-1.5	0.4
O=C(Nc1ncc(S(=O)(=O)c2ccc([N+](=O)[O-])cc2)s1)c1ccc2ccccc2c1	-11.0	-0.2	55.0*	26.4	0.6
COCCNC(=O)C(C)OC(=O)c1cc2sccc2n1C (centres undefined)	8.0	-0.2	-6.4	nt	0.7
Cc1c(OC(C)C(=O)NCC(O)c2ccccc2)ccc2c3c(c(=O)oc12)CCC3 (centres undefined)	-2.0	-0.1	5.6	10.1	-0.6
O=C(/C=C/c1cc[n+](CC(=O)c2ccc3cccc4c3c2CC4)cc1)c1ccc2cccc3c2c1CC3	-23.4	-0.1	62.8*	4.9	-0.6
CC(C)c1nnc(NC(=O)CCC(=O)NC2CC2)s1	-6.4	17.9*	-7.9	nt	1.0
CC(C)c1nnc(NC(=O)CCC(=O)NC2CCCCCC2)s1	-25.5	0.0	-5.2	0.0	2.1
CCCCCCn1c2c(c(=N)c3c1CCC3)CCC2	54.8	-0.1	83.8*	108.6*	-0.6
CC(C)OC(=O)CCCCCN1C(=O)CSC1=S	9.6	-0.1	56.1*	-5.6	0.1
CCC(C)n1c(SCC(=O)NC(=O)Nc2ccc3c(c2)OCCO3)nc2ccccc2c1=O (centres undefined)	-44.1	0.0	65.6*	2.0	-0.4
N#Cc1c(NC(=O)c2ccccc2Cl)n(Cc2ccccc2)c2nc3ccccc3nc12	4.5	nt	nt	106.1*	0.1
COC(=O)CCC(=O)N1CCCC(N2CCN(c3cccc(C(F)(F)F)c3)CC2)C1 (centres undefined)	-5.6	-1.8	-10.9	nt	-1.2
COCCN1C(=O)C(=O)/C(=C(/O)c2ccc(S(=O)(=O)N3CCCCC3)cc2)C1c1ccc(O)c(OC)c1 (centres undefined)	-18.4	0.5	-20.4	-1.5	0.0
COc1ccc(NC(=O)Nc2ccon2)cc1OC	-32.7	-0.2	-14.1	-3.1	1.3
SMILES	KLF5 inh	HIF activator	T cruzi repl	Beta apoptosis	Bfl-1 A1 inh
Cc1nn(C)c(C)c1CN(Cc1nc(CCC(C)C)no1)C(C)C	5.8	-0.5	33.3	93.9*	0.4
CCN1CCc2c(sc(NC(=O)c3ccc4ccccc4c3)c2C(N)=O)C1	-22.1	0.1	61.8*	7.2	0.6
COc1ccc(C(=O)C/C(=C\C(=O)c2ccc(C)cc2)c2ccccc2)cc1	-1.8	-0.8	63.8*	?	-0.1
O=C(Nc1cccc2cccnc12)c1ccccc1Br	nt	-0.3	2.5	-0.2	2.0
CC(C)(C)c1ccc(OCc2ccc(C(=O)Nc3cccnc3)o2)cc1	-150.9	7.3	5.7	-0.2	-0.8
COc1cccc(-c2cc3nc(-c4ccccc4)cc(N4CCC5(CC4)OCCO5)n3n2)c1	17.9	0.2	54.5*	5.7	1.6
Cc1cccc(CS(=O)(=O)c2ncc(Cl)c(C(=O)Nc3nnc(C(C)C)s3)n2)c1	24.6	-1.4	-18.8	-20.0	8.1*
Cc1ccccc1Nc1nc(N)nc(-c2oc3ccccc3c2C)n1	-168.2	2.9	56.0*	-21.3	-0.2
COC(=O)[C@H](Cc1ccccc1)N(C)S(=O)(=O)c1cccc(S(=O)(=O)N(C)[C@@H](Cc2ccccc2)C(=O)OC)c1	3.9	-0.1	20.6	2.4	1.2
COc1ccccc1NS(=O)(=O)c1ccc(N/N=C/c2c(C)nn(-c3ccccc3)c2N2CCCC2)c([N+](=O)[O-])c1	-7.0	-0.7	66.5*	9.1	0.6
CCCN(CCC)C(=O)c1cc([N+](=O)[O-])cc2c1-c1ccc([N+](=O)[O-])cc1C2=C(C#N)C#N	-51.7	-0.4	79.8*	?	2.7
CCn1c(=O)c2sccc2n(Cc2cc(C(=O)OC)ccc2OC)c1=O	3.8	1.8	13.1	0.1	0.8
Nc1c(Cl)ncnc1N/N=C/c1cccnc1	-19.3	0.7	16.8	nt	-1.2
CCOc1ccccc1NC(=O)c1cc(-c2ccncc2)nc2c(Cl)cccc12	-10.5	-0.8	57.1*	nt	nt
CC1(C)C(=O)Nc2ccccc2N1C(=O)Cn1ncc(Cl)c(Cl)c1=O	1.4	0.1	54.6*	-21.3	1.7
CCOc1ccc2nc(NC(=O)c3cccc(-c4cc5ccccc5oc4=O)c3)sc2c1	-16.2	3.7	29.6	80.8*	2.0
Cc1nn(C(C)C(=O)NCCc2cccs2)c(=O)c2nn(-c3ccccc3)c(C)c12 (centres undefined)	-15.2	-0.1	-11.3	-4.5	0.1
CC(C)C(=O)Nc1ccccc1-c1nc2ccccc2[nH]c1=O	-5.7	0.4	0.3	-2.5	-1.7
OCCC1CN(Cc2ccc3cccc(F)c3n2)CCN1Cc1ccccc1 (centres undefined)	-6.4	-0.1	11.3	nt	-0.3
CC(C)CCN(C(=O)Cc1ccc(Cl)c(Cl)c1)c1c(N)n(Cc2ccccc2)c(=O)[nH]c1=O	-8.6	-1.6	-4.4	36.2	11.5*
COc1cccc(C2/C(=C(/O)c3ccc4c(c3)CC(C)O4)C(=O)C(=O)N2CC2CCCO2)c1 (centres undefined)	-32.0	nt	nt	2.4	2.1
Cc1ccc(S(=O)(=O)c2c(O)c3ccc(C(=O)O)cc3[nH]c2=O)cc1	5.9	1.1	5.6	-10.6	1.4
CC(=O)Nc1ccc(NC2=Nc3ccccc3N3C2=Nc2c(c(C)nn2-c2ccccc2)C3c2ccccc2)cc1 (centres undefined)	19.0	-0.6	10.1	57.8	-0.6

Screening data (PubChem)
